Test results from ChEMBL document CHEMBL1123129, “Hypolipidemic activity of indan-1,3-dione derivatives in rodents” (J Med Chem, 1985).

Key:
[1] = molecular target: Cholesterol 7-alpha-hydroxylase (Cytochrome P450 7A1) (Mus musculus, UniProt Q64505); test: In vitro percent Cholesterol 7-alpha-hydroxylase activity in mouse CF1 liver microsomes at 50 uM; set-up: species or system Microsome; conditions: read-out: Control
In short: (§1)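 Mouse liver enzymes assayed in vitro on 10% homogenates of CF1 male mouse liver, with test drug added at 50–200 μM. Each enzyme follows a published procedure. Protein is measured by Lowry. Activity is given as % of untreated control (X ± SD, N = 6).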

[2] = molecular target: T1, 3-hydroxy-3-methylglutaryl-coenzyme A reductase (Mus musculus) (UniProt Q01237); test: In Vitro evaluation for the CF1 liver enzyme activity on HMG-CoA reductase at concentration 50 uM
T1 sequence (whole entry): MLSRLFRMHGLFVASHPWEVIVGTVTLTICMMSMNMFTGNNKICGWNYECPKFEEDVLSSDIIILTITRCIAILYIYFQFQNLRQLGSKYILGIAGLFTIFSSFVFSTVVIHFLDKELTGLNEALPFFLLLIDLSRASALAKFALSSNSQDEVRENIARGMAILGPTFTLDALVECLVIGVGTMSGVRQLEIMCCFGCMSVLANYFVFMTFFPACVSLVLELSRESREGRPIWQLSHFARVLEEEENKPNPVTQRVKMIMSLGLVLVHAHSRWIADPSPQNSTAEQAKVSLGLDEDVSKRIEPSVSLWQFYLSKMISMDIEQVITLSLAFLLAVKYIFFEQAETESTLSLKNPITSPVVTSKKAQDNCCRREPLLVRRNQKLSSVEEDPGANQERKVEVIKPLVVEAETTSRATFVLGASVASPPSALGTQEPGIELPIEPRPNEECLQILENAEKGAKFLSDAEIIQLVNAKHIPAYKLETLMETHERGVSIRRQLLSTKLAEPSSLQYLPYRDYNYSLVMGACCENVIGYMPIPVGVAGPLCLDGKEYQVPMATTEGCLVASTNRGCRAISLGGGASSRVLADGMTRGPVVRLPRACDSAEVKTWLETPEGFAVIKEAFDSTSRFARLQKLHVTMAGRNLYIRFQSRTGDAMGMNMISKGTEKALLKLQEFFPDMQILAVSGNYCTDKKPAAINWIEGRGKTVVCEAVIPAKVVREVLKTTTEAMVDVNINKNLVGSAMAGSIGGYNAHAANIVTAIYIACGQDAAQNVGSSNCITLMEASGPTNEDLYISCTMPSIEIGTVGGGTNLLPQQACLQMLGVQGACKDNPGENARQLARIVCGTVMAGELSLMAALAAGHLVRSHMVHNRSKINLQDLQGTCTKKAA
In short: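 Liver was taken from CF1 male mice and made into 10% homogenates, which were incubated with test compound at 50, 100 or 200 µM. Each enzyme was assayed by its literature method, and protein was measured by Lowry. N = 6. Activity is expressed as % of untreated control ± SD.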

[3] = tested on: Mus musculus; test: Hypolipidemic activity in CF1 male mice at a dose of 20 mg/kg per day, serum cholesterol measured on the 16th day; type: functional
In short: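 CF1 male mice (~30 g) were given 20 mg/kg per day ip at 11:00 a.m.; N = 6 per group. Tail-vein serum was collected in nonheparinized microcapillaries. Cholesterol was measured on days 9 and 16 by modified Liebermann–Burchard on duplicate 25 µL samples. Triglyceride was measured on day 16 in a separate group, duplicate 50 µL. Values are % control ± SD; Student's t test.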

[4] = tested on: Mus musculus; test: In Vivo effect for the hypolipidemic activity on Acetyl-CoA carboxylase in CF1 mice after 16 days administered orally at a dose of 60 mg/kg; type: functional; conditions: route oral
In short: (§2)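 CF1 male mice are dosed orally at 10–60 mg/kg per day for 16 days, with 1% CMC as the control vehicle. Liver is homogenized at 10% in 0.25 M sucrose + 0.001 M EDTA, pH 7.2. Enzymes are assayed by literature methods, with Lowry protein. Activity is given as % of control (X ± SD, N = 6), with p from Student's t test.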

[5] = tested on: Mus musculus; test: In Vivo effect for the hypolipidemic activity on Hepatic lipoprotein lipase in CF1 mice after 16 days administered orally at a dose of 60 mg/kg; type: functional; conditions: route oral; in short: as §2
[6] = tested on: Rattus norvegicus; test: Compound was evaluated for the hypolipidemic activity at 20 mg/kg per day orally for 14 days on neutral lipids content in rat LDL; type: functional; conditions: route oral
In short: (§3)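 Male Sprague–Dawley rats (~300 g) were dosed orally each day. Blood was drawn from the abdominal vein. Lipoprotein fractions (chylomicron, VLDL, LDL, HDL) were separated by the Hatch–Lees and Havel methods. Each fraction was assayed for cholesterol, triglyceride (enzymatic kit), neutral lipids, phospholipids and Lowry protein. Values are % of 1% CMC vehicle control, N = 6.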

[7] = tested on: Rattus norvegicus; test: Compound was evaluated for the hypolipidemic activity at 20 mg/kg per day orally for 14 days on phospholipids content in rat lipoprotein chylomicron; type: functional; conditions: route oral; in short: as §3
[8] = tested on: Rattus norvegicus; test: Compound was evaluated for the hypolipidemic activity at 20 mg/kg per day orally for 14 days on protein content in rat LDL; type: functional; conditions: route oral; in short: as §3
[9] = tested on: Rattus norvegicus; test: Compound was evaluated for the hypolipidemic activity at 20 mg/kg per day orally for 14 days on protein content in rat lipoprotein chylomicron; type: functional; conditions: route oral; in short: as §3
[10] = tested on: Rattus norvegicus; test: Compound was evaluated for the hypolipidemic activity at 20 mg/kg per day orally for 14 days on protein content in rat small intestine.; type: functional; conditions: route oral
In short: (§4)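 Male Sprague–Dawley rats were dosed orally for 14 days. Liver, small intestine and a 24-h fecal collection were lipid-extracted. Extracts were assayed for cholesterol (modified Liebermann–Burchard), triglyceride (enzymatic kit), neutral lipids, phospholipids and protein. Values are % of 1% CMC vehicle control, mean ± SD, N = 6.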

[11] = tested on: Rattus norvegicus; test: Compound was evaluated for the hypolipidemic activity at 20 mg/kg per day orally for 14 days on triglycerides content in rat liver; type: functional; conditions: route oral; in short: as §4
[12] = tested on: Rattus norvegicus; test: Compound was evaluated for the hypolipidemic activity in Sprague-Dawley rats at a dose of 20 mg/kg orally for Serum cholesterol at 9th day; type: functional; conditions: route oral
In short: (§5)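 Sprague–Dawley male rats (~350 g) received 20 mg/kg per day orally, with 1% CMC as the vehicle control; N = 6. Tail-vein blood was taken between 8:00 and 9:30 a.m. on days 9 and 16 and spun for 3 min to obtain serum. Cholesterol was measured by a modified Liebermann–Burchard reaction and triglyceride by kit. Values are % control ± SD; significance by Student's t test.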

[13] = tested on: Rattus norvegicus; test: Compound was evaluated for the hypolipidemic activity in Sprague-Dawley rats at a dose of 20 mg/kg orally for Serum triglyceride at 9th day; type: functional; conditions: route oral; in short: as §5
[14] = species on record: Mus musculus; test: In Vitro evaluation for the CF1 liver enzyme activity on phosphatidate phosphohydrolase at concentration 200 uM; in short: as §1
[15] = tested on: Mus musculus; test: In Vivo effect for the hypolipidemic activity on phosphatidate phosphohydrolase in CF1 mice after 16 days administered orally at a dose of 40 mg/kg; type: organism-based; set-up: dose 40 mg/kg; in short: as §2
[16] = tested on: Mus musculus; test: In Vivo effect for the hypolipidemic activity on phosphatidate phosphohydrolase in CF1 mice after 16 days administered orally at a dose of 20 mg/kg; type: organism-based; set-up: dose 20 mg/kg; in short: as §2

Chain of Cholesterol 7-alpha-hydroxylase (Cytochrome P450 7A1) (Q64505 whole entry): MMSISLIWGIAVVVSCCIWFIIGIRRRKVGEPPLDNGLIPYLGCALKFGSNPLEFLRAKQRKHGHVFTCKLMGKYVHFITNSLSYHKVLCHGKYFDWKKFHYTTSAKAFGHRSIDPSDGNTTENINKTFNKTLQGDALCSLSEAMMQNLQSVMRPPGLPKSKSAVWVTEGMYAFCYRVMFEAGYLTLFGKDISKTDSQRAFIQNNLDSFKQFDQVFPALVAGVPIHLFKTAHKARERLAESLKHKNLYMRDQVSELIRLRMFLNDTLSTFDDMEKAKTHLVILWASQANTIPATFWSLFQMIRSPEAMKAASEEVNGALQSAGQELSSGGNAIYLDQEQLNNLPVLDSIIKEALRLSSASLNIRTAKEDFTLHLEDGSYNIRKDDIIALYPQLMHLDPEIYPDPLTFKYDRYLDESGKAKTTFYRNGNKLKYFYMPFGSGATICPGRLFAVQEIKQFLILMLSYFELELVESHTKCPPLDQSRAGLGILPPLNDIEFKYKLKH

Compound: COc1ccc(C2C(=O)c3ccccc3C2=O)cc1 [ANISINDIONE]
- activity at 50 µM [1]: 106%
- Control [2]: 107%
- Serum cholesterol, % of control [3]: 59%
- Control [4]: 97%
- Control [5]: 89%
- Control [6]: 69%
- Control [7]: 135%
- Control [8]: 95%
- Control [9]: 118%
- Control [10]: 102%
- Control [11]: 37%
- Control [12]: 74%
- Control [13]: 73%
- Control [14]: 11%
- Control [15]: 57%
- Control [16]: 35%
